Source: ChEMBL document CHEMBL1142702, “Dynamic receptor-based pharmacophore model development and its application in designing novel HIV-1 integrase inhibitors” (J Med Chem, 2005)

Experiments:
[1] = molecular target: T1, Human immunodeficiency virus type 1 integrase (Human immunodeficiency virus 1, UniProt Q7ZJM1); experiment: Concentration to inhibit 3' processing of wild type Human immuno deficiency virus-1 integrase
Summary of the method: (§1)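 Recombinant wild-type IN, 200 nM final, preincubated with inhibitor at 30 °C for 30 min. 20 nM 5′-32P-labeled 21-mer duplex substrate then added for 1 h. Quenched with formamide loading dye. 19-mer or strand-transfer product fraction gave percent inhibition. IC50 from log concentration versus percent inhibition.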

[2] = molecular target: T1, Human immunodeficiency virus type 1 integrase; experiment: Concentration to inhibit strand transfer of wild type Human immuno deficiency virus-1 integrase; summary of the method: as §1
[3] = molecular target: T1, Human immunodeficiency virus type 1 integrase; experiment: Concentration to inhibit strand transfer of soluble mutant (F185K, C280S) of wild type Human immunodeficiency virus-1 integrase
Summary of the method: (§2)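 Integrase (200 nM final) is preincubated with inhibitor for 30 min at 30 °C in buffer with MOPS pH 7.2, HEPES pH 7.5, 7.5 mM MnCl2, 50 mM NaCl, BSA, DTT, 2-mercaptoethanol, glycerol, EDTA and 10% DMSO. Then 20 nM 5′-32P-labelled 21-mer duplex substrate is added for 1 h, and the reaction is quenched with formamide/EDTA dye. The fraction converted to 19-mer (3′-processing) or to strand-transfer products gives percent inhibition, and IC50 comes from log concentration versus percent inhibition.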

[4] = molecular target: T1, Human immunodeficiency virus type 1 integrase; experiment: Concentration to inhibit 3' processing of soluble mutant (F185K, C280S) of wild type Human immunodeficiency virus-1 integrase; summary of the method: as §2
[5] = molecular target: T1, Human immunodeficiency virus type 1 integrase; experiment: Concentration to inhibit strand transfer of wild type Human immunodeficiency virus-1 integrase; summary of the method: as §1
[6] = molecular target: T1, Human immunodeficiency virus type 1 integrase; experiment: Concentration to inhibit 3' processing of wild type Human immunodeficiency virus-1 integrase; summary of the method: as §1

Row | SMILES | IC50 [1] [µM] | IC50 [2] [µM] | IC50 [5] [µM] | IC50 [6] [µM] | IC50 [3] [µM] | IC50 [4] [µM]
1 | CCc1cc(/C=N/CC/N=C/c2cc(CC)sc2S)c(S)s1 | > 100 | 21 | – | – | 6 | > 100
2 | O=C(O)c1cc(NS(=O)(=O)c2ccc(NCc3ccccc3)c([N+](=O)[O-])c2)cc(C(=O)O)c1 | – | – | 66 | > 100 | – | –
3 | Cc1ccc(NC(=O)C(=O)NCc2ccc(/C=N\NC(=O)C(=O)Nc3cc(Cl)ccc3C)o2)cc1C | > 100 | > 100 | – | – | 70 | 510
4 | COc1ccc(NS(=O)(=O)c2cccc(C(=O)Nc3ccccc3C(=O)O)c2)cc1 | 355 | 300 | – | – | – | –
5 | O=C(Nc1ccc(Cc2ccc(NC(=O)c3cccc([N+](=O)[O-])c3)c(C(=O)O)c2)cc1C(=O)O)c1cccc([N+](=O)[O-])c1 | – | – | 13 | 15 | – | –
6 | CCN(CC)c1ccc(/C=N/Nc2nonc2N)c(O)c1 | – | – | > 100 | > 100 | – | –
7 | CCOC(=O)c1cc(C(=O)OCC)c(SCC(=O)Nc2ccc(Br)cc2)nc1O | > 100 | > 100 | – | – | – | –
8 | O=C(NCc1ccco1)c1cc(C(=O)NCc2ccco2)cc(C(=O)NCc2ccco2)c1 | 37 | 8 | – | – | – | –
9 | O=C(NCc1cccc(CNC(=O)C(=O)NCc2ccco2)c1)C(=O)NCc1ccco1 | > 100 | > 100 | – | – | 40 | 1000
10 | O=C(Nc1ccc(Cc2ccc(O)c(NC(=O)c3ccccc3F)c2)cc1O)c1ccccc1F | – | – | > 100 | > 100 | 33 | 205
11 | COc1cc(/C=N/NC(=O)c2cc(C3CC3)[nH]n2)ccc1O | > 100 | > 100 | – | – | – | –
12 | COC(=O)c1cc(NS(=O)(=O)c2ccc(NCc3cccnc3)c(N)c2)cc(C(=O)OC)c1 | > 100 | > 100 | – | – | – | –
13 | COC(=O)c1sccc1NC(=O)c1ccc(C(=O)Nc2ccsc2C(=O)OC)cc1 | – | – | 97 | > 100 | – | –

Continued, in another order:

Row | IC50 [1] [µM] | IC50 [2] [µM] | IC50 [5] [µM] | IC50 [6] [µM] | SMILES | IC50 [3] [µM] | IC50 [4] [µM]
14 | > 100 | > 100 | – | – | COc1ccc2[nH]c(SCC(=O)Nc3ccc(O)c(C(=O)O)c3)nc2c1 | – | –
15 | 177 | 43 | – | – | O=C(N/N=C/c1ccc(O)cc1O)c1cc(C2CC2)[nH]n1 | – | –
16 | > 100 | > 100 | – | – | O=C(c1ccccc1)c1ccc(OCC(O)COc2ccc(C(=O)c3ccccc3)c(O)c2)cc1O | – | –
17 | – | – | 81 | > 100 | COC(=O)C1=C(O)/C(=C\c2ccc(CNC(=O)C(=O)Nc3ccc(C)cc3)o2)N=C1C | – | –
18 | – | – | 38 | 63 | O=C(Nc1ccc(Cc2ccc(NC(=O)c3cccs3)c(C(=O)O)c2)cc1C(=O)O)c1cccs1 | – | –
19 | – | – | 150 | > 1000 | C/C(CC(=O)Nc1c(C)cc(C)cc1C)=N\NC(=O)c1ccc(O)cc1O | – | –
20 | – | – | > 100 | > 100 | CCOC(=O)C(=O)NCc1ccc(/C=C2/N=C(C)C(C(=O)OCC)=C2O)o1 | – | –
21 | – | – | > 100 | > 100 | CCOc1ccc2[nH]c(SCC(=O)Nc3cc(C(=O)O)cc(C(=O)O)c3)nc2c1 | – | –
22 | 140 | 100 | – | – | O=C(O)c1cc(NS(=O)(=O)c2ccc(NCCCN3CCOCC3)c([N+](=O)[O-])c2)cc(C(=O)O)c1 | – | –
23 | > 100 | > 100 | – | – | COc1ccc(C(=O)Nc2ccc(Cc3ccc(NC(=O)c4ccc(OC)cc4)c(O)c3)cc2O)cc1 | – | –
